Experimental data published in ChEMBL document CHEMBL4184325, “Discovery of 4,7-Diamino-5-(4-phenoxyphenyl)-6-methylene-pyrimido[5,4- b]pyrrolizines as Novel Bruton's Tyrosine Kinase Inhibitors” (J Med Chem, 2018).
Values belong to the compound of their own block, whether it stands above or below them.

Assays:
[1] = target: Tyrosine-protein kinase BTK (Homo sapiens, UniProt Q06187); assay: Inhibition of recombinant human BTK using Poly(Glu, Tyr) 4:1 as substrate after 1 hr by ELISA
[2] = Drug metabolism in rat liver microsomes treated with (S)-N-(4-Amino-6-methylene-5-(4-phenoxyphenyl)-7,8-dihydro-6H-pyrimido[5,4-b]pyrrolizin-7-yl)but-2-ynamide after 3 hrs; assay type: ADME, microsome
[3] = Drug metabolism in human liver microsomes treated with (S)-N-(4-Amino-6-methylene-5-(4-phenoxyphenyl)-7,8-dihydro-6H-pyrimido[5,4-b]pyrrolizin-7-yl)but-2-ynamide after 3 hrs; assay type: ADME, microsome
[4] = (§1) Oral bioavailability in rat at 3 mg/kg; assay type: ADME, organism-based; conditions: in vivo
Outline: (§2)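 Rats were given compound at 1 mg/kg iv or 3 mg/kg po. Vehicle was DMSO, Tween 80 and normal saline. Values are the average of three determinations.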

TMD8 = assay: Antiproliferative activity against human TMD8 cells after 72 hrs by MTT assay; assay type: functional, cell-based; conditions: TMD8, 72 h
Outline: (§3)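 Cells grown in RPMI-1640 with FBS at 37 °C, 5% CO2. Seeded and grown 2 h, then treated with various concentrations in PBS solution, each in triplicate, and cultured a further 72 h. Viability read by MTT. IC50 from the Logit method, given as mean ± SD of three independent determinations.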

Ramos = assay: Antiproliferative activity against human Ramos cells after 72 hrs by MTT assay; assay type: functional, cell-based; outline: as §3
[5] = Drug metabolism in rat liver microsomes treated with (S)-N-(4-Amino-6-methylene-5-(4-phenoxyphenyl)-7,8-dihydro-6H-pyrimido[5,4-b]pyrrolizin-7-yl)acrylamide after 3 hrs; assay type: ADME, microsome
[6] = Drug metabolism in mouse liver microsomes treated with (S)-N-(4-Amino-6-methylene-5-(4-phenoxyphenyl)-7,8-dihydro-6H-pyrimido[5,4-b]pyrrolizin-7-yl)acrylamide after 3 hrs; assay type: ADME, microsome
[7] = Drug metabolism in mouse liver microsomes treated with (S)-N-(4-Amino-6-methylene-5-(4-phenoxyphenyl)-7,8-dihydro-6H-pyrimido[5,4-b]pyrrolizin-7-yl)but-2-ynamide after 3 hrs; assay type: ADME, microsome
[8] = Drug metabolism in human liver microsomes treated with (S)-N-(4-Amino-6-methylene-5-(4-phenoxyphenyl)-7,8-dihydro-6H-pyrimido[5,4-b]pyrrolizin-7-yl)acrylamide after 3 hrs; assay type: ADME, microsome
Rattus norvegicus [9] = assay: Volume of distribution at steady state in rat at 1 mg/kg, iv; assay type: ADME, organism-based; conditions: in vivo; outline: as §2
Rattus norvegicus [10] = assay: Half life in rat at 1 mg/kg, iv; assay type: ADME, organism-based; conditions: in vivo
Outline: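 Rats given 1 mg/kg intravenously; vehicle DMSO, Tween 80, normal saline; values are the average of three determinations.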

[11] = Cmax in rat at 3 mg/kg, po; assay type: ADME, organism-based; parameters: dose 3 mg/kg, route oral; conditions: in vivo
Outline: (§4)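 Rats dosed orally at 3 mg/kg; vehicle DMSO, Tween 80, normal saline; values are the average of three determinations.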

[12] = Tmax in rat at 3 mg/kg, po; assay type: ADME, organism-based; conditions: in vivo; outline: as §2
Rattus norvegicus [13] = assay: AUC (0 to infinity) in rat at 3 mg/kg, po; assay type: ADME, organism-based; parameters: dose 3 mg/kg, time infinity, route oral; conditions: in vivo; outline: as §4
Rattus norvegicus [14] = assay: as §1; assay type: ADME, organism-based; conditions: in vivo; outline: as §2
[15] = Drug metabolism in mouse liver microsomes assessed as (S)-4-(4-(4,7-diamino-6-methylene-7,8-dihydro-6H-pyrimido[5,4-b]pyrrolizin-5-yl)phenoxy)phenol formation after 3 hrs; assay type: ADME, microsome
[16] = Drug metabolism in mouse liver microsomes assessed as (S)-N-(4-amino-5-(4-(4-hydroxyphenoxy)phenyl)-6-methylene-7,8-dihydro-6H-pyrimido[5,4-b]pyrrolizin-7-yl)but-2-ynamide formation after 3 hrs; assay type: ADME, microsome
[17] = Drug metabolism in rat liver microsomes assessed as (S)-N-(4-amino-5-(4-(4-hydroxyphenoxy)phenyl)-6-methylene-7,8-dihydro-6H-pyrimido[5,4-b]pyrrolizin-7-yl)but-2-ynamide formation after 3 hrs; assay type: ADME, microsome
[18] = Drug metabolism in mouse liver microsomes assessed as (S)-N-(4-amino-6-methylene-5-(4-phenoxyphenyl)-7,8-dihydro-6H-pyrimido[5,4-b]pyrrolizin-7-yl)-4-hydroxybut-2-ynamide formation after 3 hrs; assay type: ADME, microsome
[19] = Drug metabolism in rat liver microsomes assessed as (S)-N-(4-amino-6-methylene-5-(4-phenoxyphenyl)-7,8-dihydro-6H-pyrimido[5,4-b]pyrrolizin-7-yl)-4-hydroxybut-2-ynamide formation after 3 hrs; assay type: ADME, microsome
[20] = Drug metabolism in human liver microsomes assessed as (S)-N-(4-amino-6-methylene-5-(4-phenoxyphenyl)-7,8-dihydro-6H-pyrimido[5,4-b]pyrrolizin-7-yl)-4-hydroxybut-2-ynamide formation after 3 hrs; assay type: ADME, microsome
[21] = Drug metabolism in rat liver microsomes assessed as (S)-N-(4-amino-5-(4-(4-hydroxyphenoxy)phenyl)-6-methylene-7,8-dihydro-6H-pyrimido[5,4-b]pyrrolizin-7-yl)-4-hydroxybut-2-ynamide formation after 3 hrs; assay type: ADME, microsome
[22] = Drug metabolism in human liver microsomes assessed as (S)-N-(4-amino-5-(4-(4-hydroxyphenoxy)phenyl)-6-methylene-7,8-dihydro-6H-pyrimido[5,4-b]pyrrolizin-7-yl)-4-hydroxybut-2-ynamide formation after 3 hrs; assay type: ADME, microsome
[23] = Drug metabolism in rat liver microsomes assessed as (S)-N-(4-amino-5-(4-hydroxyphenyl)-6-methylene-7,8-dihydro-6H-pyrimido[5,4-b]pyrrolizin-7-yl)but-2-ynamide formation after 3 hrs; assay type: ADME, microsome
[24] = Drug metabolism in human liver microsomes assessed as (S)-N-(4-amino-5-(4-hydroxyphenyl)-6-methylene-7,8-dihydro-6H-pyrimido[5,4-b]pyrrolizin-7-yl)but-2-ynamide formation after 3 hrs; assay type: ADME, microsome

Sequence of Tyrosine-protein kinase BTK (Q06187 whole entry): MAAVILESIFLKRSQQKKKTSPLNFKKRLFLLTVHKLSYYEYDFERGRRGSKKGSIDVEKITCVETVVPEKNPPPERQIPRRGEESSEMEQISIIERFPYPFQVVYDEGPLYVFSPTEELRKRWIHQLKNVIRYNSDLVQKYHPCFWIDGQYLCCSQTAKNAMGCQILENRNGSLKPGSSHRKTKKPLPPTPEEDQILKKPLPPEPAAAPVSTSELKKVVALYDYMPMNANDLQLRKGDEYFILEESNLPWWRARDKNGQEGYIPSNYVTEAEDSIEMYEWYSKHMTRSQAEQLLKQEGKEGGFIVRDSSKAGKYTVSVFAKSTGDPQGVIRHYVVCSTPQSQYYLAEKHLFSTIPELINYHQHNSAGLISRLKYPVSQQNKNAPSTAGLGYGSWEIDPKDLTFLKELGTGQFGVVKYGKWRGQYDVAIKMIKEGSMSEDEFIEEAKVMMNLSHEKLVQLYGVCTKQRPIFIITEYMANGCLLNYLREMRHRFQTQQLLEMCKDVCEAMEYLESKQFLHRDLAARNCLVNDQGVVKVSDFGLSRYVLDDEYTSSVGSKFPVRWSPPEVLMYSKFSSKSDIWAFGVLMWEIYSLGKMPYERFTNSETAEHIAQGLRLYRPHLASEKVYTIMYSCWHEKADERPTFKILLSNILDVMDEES

IC50 [1]: 0.8 nM
Structure (SMILES): C=CC(=O)N[C@@H]1Cn2c(c(-c3ccc(C(=O)Nc4cc(C(F)(F)F)ccn4)cc3)c3c(N)ncnc32)C1=C

IC50 [1]: 3.1 nM
Structure (SMILES): C=CC(=O)N[C@@H]1Cn2c(c(-c3ccc(C(=O)NCc4ccccn4)cc3)c3c(N)ncnc32)C1=C

IC50 [1]: 2.2 nM
Structure (SMILES): C=CC(=O)N[C@@H]1Cn2c(c(-c3ccc(Oc4ccc(F)cc4)cc3)c3c(N)ncnc32)C1=C

Drug metabolism [2]: Metabolite_Detected
Drug metabolism [3]: Metabolite_Detected
Structure (SMILES): C=C1c2c(-c3ccc(Oc4ccc(O)cc4)cc3)c3c(N)ncnc3n2C[C@H]1NC(=O)C#CCO

IC50 [1]: 0.5 nM
bioavailability [4]: 8.24%
IC50 (Ramos): 14300 nM
Structure (SMILES): C=CC(=O)N[C@@H]1Cn2c(c(-c3ccc(C(=O)Nc4ccccn4)cc3)c3c(N)ncnc32)C1=C
IC50 (TMD8): 4 nM

Drug metabolism [2]: Metabolite_Detected
Drug metabolism [3]: Metabolite_Detected
Structure (SMILES): C=C1c2c(-c3ccc(O)cc3)c3c(N)ncnc3n2C[C@H]1NC(=O)C#CC

Drug metabolism [5]: Metabolite_Detected
Drug metabolism [6]: Metabolite_Detected
Drug metabolism [7]: Metabolite_Detected
Structure (SMILES): C=C1c2c(-c3ccc(Oc4ccc(O)cc4)cc3)c3c(N)ncnc3n2C[C@H]1N

IC50 [1]: 23.6 nM
Structure (SMILES): C=CC(=O)NCC(=O)NC1Cn2c(c(-c3ccc(Oc4ccccc4)cc3)c3c(N)ncnc32)C1=C (stereo not given)

Drug metabolism [8]: Metabolite_Detected
Drug metabolism [5]: Metabolite_Detected
Drug metabolism [6]: Metabolite_Detected
Structure (SMILES): C=C1c2c(-c3ccc(Oc4ccccc4)cc3)c3c(N)ncnc3n2C[C@H]1NC(=O)C(O)CO (stereo not given in full)

IC50 [1]: 4.3 nM
Structure (SMILES): C=CC(=O)N[C@@H]1Cn2c(c(-c3ccc(C(=O)N[C@@H](COC)c4ccccn4)cc3)c3c(N)ncnc32)C1=C

Drug metabolism [7]: Metabolite_Detected
Drug metabolism [2]: Metabolite_Detected
Drug metabolism [3]: Metabolite_Detected
Structure (SMILES): C=C1c2c(-c3ccc(Oc4ccccc4)cc3)c3c(N)ncnc3n2C[C@H]1NC(=O)C#CCO

IC50 [1]: 23.8 nM
Structure (SMILES): C=CC(=O)NC1(C(=O)NC2Cn3c(c(-c4ccc(Oc5ccccc5)cc4)c4c(N)ncnc43)C2=C)CC1 (stereo not given)

IC50 [1]: 0.4 nM
Vdss (Rattus norvegicus [9]): 1.39 L/kg
t1/2 (Rattus norvegicus [10]): 32.4 min
Cmax [11]: 340 ng/mL
Tmax [12]: 15 min
AUC (Rattus norvegicus [13]): 557 ng·h/mL
F (Rattus norvegicus [14]): 35.8%
Drug metabolism [15]: Metabolite_Detected
Drug metabolism [16]: Metabolite_Detected
Drug metabolism [17]: Metabolite_Detected
Drug metabolism [18]: Metabolite_Detected
Drug metabolism [19]: Metabolite_Detected
Drug metabolism [20]: Metabolite_Detected
Drug metabolism [21]: Metabolite_Detected
Drug metabolism [22]: Metabolite_Detected
Drug metabolism [23]: Metabolite_Detected
Drug metabolism [24]: Metabolite_Detected
Structure (SMILES): C=C1c2c(-c3ccc(Oc4ccccc4)cc3)c3c(N)ncnc3n2C[C@H]1NC(=O)C#CC

IC50 [1]: 3.7 nM
Structure (SMILES): C=CC(=O)N[C@@H]1Cn2c(c(-c3ccc(Oc4ccc(C(C)(C)C)cc4)cc3)c3c(N)ncnc32)C1=C

Drug metabolism [8]: Metabolite_Detected
Drug metabolism [5]: Metabolite_Detected
Drug metabolism [6]: Metabolite_Detected
Structure (SMILES): C=C1c2c(-c3ccc(Oc4ccccc4)cc3)c3c(N)ncnc3n2C[C@H]1NC(=O)C=CO

IC50 [1]: 62.6 nM
Structure (SMILES): C=C1c2c(-c3ccc(Oc4ccccc4)cc3)c3c(N)ncnc3n2CC1NC(=O)CC (stereo not given)
